Structures can show the parent of a compound that is named as a salt.
How the values were obtained:
Plasmodium falciparum [1] = assay: Antiplasmodial activity against Plasmodium falciparum 3D7 infected in RBCs by firefly luciferase reporter gene assay; format: functional, organism-based
Method in brief: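 Sorbitol-synchronised 3D7 expressing firefly luciferase from the HRPII promoter, at 1% late-ring parasitemia and 3% hematocrit in RPMI/albumax II medium. Sixteen 2-fold dilutions from 17 μM to 0.5 nM, 48 h at 37°C under 5% O2/5% CO2/N2. Bright-Glo luminescence is normalised to untreated infected and uninfected-RBC wells. IC50 by four-parameter logistic fit.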

Plasmodium falciparum [2] = assay: Antiplasmodial activity against multidrug-resistant Plasmodium falciparum TM90C2B by SYBR Green 1-based fluorescence assay; format: functional, organism-based
Method in brief: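 Resistant TM90C2B parasites are treated over a dose range and growth is read as SYBR green I fluorescence. IC50 comes from a fit of the log dose-response relationship, as the mean of at least three separate experiments.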

Plasmodium falciparum [3] = assay: Antiplasmodial activity against Plasmodium falciparum 3D7 by SYBR Green 1-based fluorescence assay; format: functional, organism-based
[4] = Cytotoxicity activity against human HAEC cells after 24 hrs; format: cell-based
HepG2 = assay: Cytotoxicity activity against human HepG2 cells after 24 hrs; format: cell-based; settings: HepG2, 24 h

| SMILES | IC50 (Plasmodium falciparum [1]; Plasmodium falciparum, 3D7) | other results |
| --- | --- | --- |
| CN(CCc1ccccc1)c1cc(Br)cc(Br)c1O | 36 nM | – |
| N#CN/C(=N\CCNC(=O)c1ccc(N)cc1)NCCCOc1cccc(CN2CCCCC2)c1 [AMINOPOTENTIDINE] | 14700 nM | – |
| NCCc1c[nH]cn1 [HISTAMINE] | 660 nM | – |
| O=S(=O)(c1ccccc1)N1CCN(CCCC(c2ccc(F)cc2)c2ccc(F)cc2)CC1 | 3000 nM | – |
| CCN(CC)CCNc1ccc(CO)c2sc3ccccc3c(=O)c12 [HYCANTHONE] | 3020 nM | – |
| c1ccc(CCN2CCC(NC3CCCCC3)CC2)cc1 | 890 nM | – |
| N/C(=N\C(=O)c1nc(Cl)c(N)nc1N)NCc1ccc(Cl)c(Cl)c1 [3',4' DICHLOROBENZAMIL] | 143 nM | – |
| CCCCOc1ccc(CC(=O)NO)cc1 [BUFEXAMAC] | 2770 nM | – |
| Oc1c(Cl)cccc1C1=NN=C(c2ccc(Cl)cc2)C1 | 15000 nM | – |
| Fc1ccc(C(CCCN2CCNCC2)c2ccc(F)cc2)cc1 | 4500 nM | – |
| CCN(CC)CCCC(c1ccc(F)cc1)c1ccc(F)cc1 | 5700 nM | – |
| CC(=O)N(C1=C(N(C)C)C(=O)c2ccccc2C1=O)c1cccc(F)c1 | 11 nM | IC50 (Plasmodium falciparum [2]): 74 nM; IC50 (Plasmodium falciparum [3]): 110 nM |
| Oc1c(Cl)cccc1C1=NN=C(c2ccc(F)cc2)C1 | 1500 nM | – |
| Cc1ccc(CS(=O)(=O)N2CCN(CCCC(c3ccc(F)cc3)c3ccc(F)cc3)CC2)cc1 | 800 nM | – |
| CC(=O)N(C1=C(N2CCCCC2)C(=O)c2ccccc2C1=O)c1cccc(Cl)c1 | 4300 nM | – |
| Clc1ccc(C(OCCN2CCCCC2)c2ccccc2)cc1 (centres undefined) [CLOPERASTINE HYDROCLORIDE] | 4880 nM | – |
| CN1CCc2cccc3c2[C@H]1Cc1ccc(O)c(O)c1-3 [APOMORPHINE HYDROCHLORIDE] | 373 nM | – |
| CNC(=C[N+](=O)[O-])NCCSCc1ccc(CN(C)C)o1 [RANITIDINE HYDROCHLORIDE] | > 22800 nM | – |
| CCN(c1nc(N)c(C(=O)NC(=N)N)nc1Cl)C(C)C [5-(N-ETHYL-N-ISOPROPYL)AMILORIDE] | 825 nM | – |
| CCCN1CCC(NCC(c2ccccc2)c2ccccc2)CC1 | 490 nM | – |
| C=C[C@H]1CN2CC[C@H]1C[C@@H]2[C@@H](O)c1ccnc2ccc(OC)cc12 [QUINIDINE SULFATE] | 56 nM | – |

| SMILES | IC50 (Plasmodium falciparum [1]; Plasmodium falciparum, 3D7) | other results |
| --- | --- | --- |
| CC(=O)N(C1=C(N2CCOCC2)C(=O)c2ccccc2C1=O)c1cccc(Cl)c1 | 790 nM | IC50 (Plasmodium falciparum [2]): 510 nM; IC50 (Plasmodium falciparum [3]): 1800 nM |
| CC(=O)N(C1=C(N2CCOCC2)C(=O)c2ccccc2C1=O)c1ccccc1 | 780 nM | IC50 (Plasmodium falciparum [2]): 530 nM; IC50 (Plasmodium falciparum [3]): 1600 nM |
| N/C(=N\C(=O)c1nc(Cl)c(N)nc1N)NCc1ccccc1 [BENZAMIL HYDROCHLORIDE] | 217 nM | – |
| CCCN(CC1CC1)c1cc(Br)cc(Br)c1O | 710 nM | – |
| CCC(=O)O[C@]1(C(=O)CCl)[C@@H](C)C[C@H]2[C@@H]3CCC4=CC(=O)C=C[C@]4(C)[C@@]3(F)[C@@H](O)C[C@@]21C [CLOBETASOL PROPIONATE] | 797 nM | – |
| C=CC[N+](C)(C)c1ccc(CCC(=O)CCc2ccc([N+](C)(C)CC=C)cc2)cc1 | 107 nM | – |
| Cc1cccc(C2=NN=C(c3ccc(Br)cc3)C2)c1O | 4700 nM | – |
| COc1ccc(CCN2CCC(Nc3nc4ccccc4n3Cc3ccc(F)cc3)CC2)cc1 [ASTEMIZOLE] | 254 nM | – |
| CCNC(=O)N1CCN(CCCC(c2ccc(F)cc2)c2ccc(F)cc2)CC1 [AMPEROZIDE] | – | IC50 [4]: 83000 nM; IC50 (HepG2): 95000 nM |
| N#Cc1ccc2c(c1)N(CCCN1CCC(O)CC1)c1ccccc1S2 [PERICIAZINE] | 6560 nM | – |
| C/N=C(/NC#N)NCCSCc1csc(NC(=N)N)n1 [TIOTIDINE] | > 22800 nM | – |
| Oc1c(Cl)cccc1N1CCCCCCC1 | 180 nM | – |
| CN/C(=N\CCSCc1nc[nH]c1C)NC#N [CIMETIDINE] | > 22800 nM | – |
| C[C@@H]1C[C@H]2[C@@H]3CCC4=CC(=O)C=C[C@]4(C)[C@@]3(Cl)[C@@H](O)C[C@]2(C)[C@@]1(OC(=O)c1ccco1)C(=O)CCl [MOMETASONE FUROATE] | 1510 nM | – |
| CCCc1nc2c(C)cc(-c3nc4ccccc4n3C)cc2n1Cc1ccc(-c2ccccc2C(=O)O)cc1 [TELMISARTAN] | 1610 nM | – |
| CCCCCC[C@H]1C(=O)O[C@H](C)[C@H](NC(=O)c2cccc(NC=O)c2O)C(=O)O[C@@H](C)[C@@H]1OC(=O)CC(C)C [ANTIMYCIN A] | 2190 nM | – |
| CC1CCCN(c2cccc(Br)c2O)C1 (centres undefined) | 130 nM | – |
| c1cc(CN2CCCCC2)cc(OCCCNc2nc3ccccc3s2)c1 [ZOLANTIDINE] | – | IC50 [4]: 75000 nM; IC50 (HepG2): 76000 nM |
| O=C1CCN(CCCC(c2ccc(F)cc2)c2ccc(F)cc2)CC1 | 5400 nM | – |
| Clc1cccc(CNC2CCN(Cc3ccccc3)CC2)c1 | 1100 nM | – |
| CC(C)CN(C)c1nc(N)c(C(=O)N=C(N)N)nc1Cl [5-(N-METHYL-N-ISOBUTYL)AMILORIDE] | 549 nM | – |

| SMILES | IC50 (Plasmodium falciparum [1]; Plasmodium falciparum, 3D7) | other results |
| --- | --- | --- |
| CC(=O)N(C1=C(N(C)C)C(=O)c2ccccc2C1=O)c1cccc(Br)c1 | 32 nM | IC50 (Plasmodium falciparum [2]): 94 nM; IC50 (Plasmodium falciparum [3]): 130 nM |
| NC(N)=Nc1nc(CSCC/C(N)=N/S(N)(=O)=O)cs1 [FAMOTIDINE] | > 22800 nM | – |
| c1cc(CN2CCCCC2)cc(OCCCNc2nc3ccccc3s2)c1 [ZOLANTIDINE DIMALATE] | > 22800 nM | – |
| Fc1ccc(C(CCCN2CCCCC2)c2ccc(F)cc2)cc1 | 6000 nM | – |
| CN(Cc1ccccc1)c1cc(Br)cc(Br)c1O | 680 nM | – |
| Oc1c(Br)cccc1N1CCCCCCC1 | 430 nM | – |
| CC[C@H]1CN2CCc3cc(OC)c(OC)cc3[C@@H]2C[C@@H]1C[C@H]1NCCc2cc(OC)c(OC)cc21 [EMETINE DIHYDROCHLORIDE HYDRATE] | 1 nM | – |
| Clc1ccc(CNC2CCN(Cc3ccccc3)CC2)cc1 | 250 nM | – |
| CC1CCCN(c2cc(Cl)cc(Cl)c2O)C1 (centres undefined) | 110 nM | – |
| CCNC(=O)N1CCN(CCCC(c2ccc(F)cc2)c2ccc(F)cc2)CC1 [AMPEROZIDE HYDROCHLORIDE] | – | IC50 (Plasmodium falciparum [1]): 35 nM |
| CC(C)C[C@@H]1NC(=O)[C@H](CCCN)NC(=O)[C@H](C(C)C)NC(=O)[C@H](Cc2ccc(O)cc2)N[C@@H](CCC(=O)O)C(=O)N[C@@H](CC(N)=O)C(=O)[C@@H](Cc2ccccc2)NC(=O)[C@H](Cc2ccccc2)NC(=O)[C@@H]2CCCN2C(=O)[C@@H](Cc2ccccc2)NC1=O [TYROTHRICIN] | 0.05 nM | – |
| C[C@H]1[C@H](OC(=O)CCC(=O)O)O[C@@H]2O[C@@]3(C)CC[C@H]4[C@H](C)CC[C@@H]1[C@@]24OO3 [ARTESUNATE] | 3.3 nM | – |
| C=C[C@H]1CN2CC[C@H]1C[C@@H]2[C@@H](O)c1ccnc2ccccc12 [CINCHONINE] | 5 nM | – |
| CCN(CC)CCCC(C)Nc1c2ccc(Cl)cc2nc2ccc(OC)cc12 (centres undefined) [QUINACRINE DIHYDROCHLORIDE] | 1 nM | – |
| CCCCN(Cc1ccccc1)c1ccccc1O | 420 nM | – |
| CCCN(CCC)[C@H]1CCc2c(F)ccc(O)c2C1 | 5 nM | – |
| O=c1ccc2ccccc2[nH]1 [OXYQUINOLINE HEMISULFATE] | 1140 nM | – |
| O=C1C(O)=C([C@H]2CC[C@H](c3ccc(Cl)cc3)CC2)C(=O)c2ccccc21 [ATOVAQUONE] | 0.41 nM | IC50 (Plasmodium falciparum [2]): 12000 nM; IC50 (Plasmodium falciparum [3]): 0.8 nM |
| CC[C@]1(O)C[C@@H]2CN(CCc3c([nH]c4ccccc34)[C@@](C(=O)OC)(c3cc4c(cc3OC)N(C)[C@H]3[C@@](O)(C(=O)OC)[C@H](OC(C)=O)[C@]5(CC)C=CCN6CC[C@]43[C@@H]65)C2)C1 [VINBLASTINE] | 2 nM | – |
| Fc1ccc(C(CCCN2CCOCC2)c2ccc(F)cc2)cc1 | 18000 nM | – |
| N=C(N)c1ccc(OCCCCCOc2ccc(C(=N)N)cc2)cc1 | 42 nM | – |

| SMILES | IC50 (Plasmodium falciparum [1]; Plasmodium falciparum, 3D7) | other results |
| --- | --- | --- |
| Fc1ccc(C(CCCN2CCCC2)c2ccc(F)cc2)cc1 | 12000 nM | – |
| CCCCN(C)c1cc(Br)cc(Br)c1O | 270 nM | – |
| CCCN(CC1CC1)c1cc(Cl)cc(Cl)c1O | 330 nM | – |
| COc1cccc2c1C(=O)c1c(O)c3c(c(O)c1C2=O)C[C@@](O)(C(=O)CO)C[C@@H]3O[C@H]1C[C@H](N)[C@H](O)[C@H](C)O1 [DOXORUBICIN] | – | IC50 [4]: 13000 nM; IC50 (HepG2): 69000 nM |
| CC[C@]1(O)C[C@H]2CN(CCc3c([nH]c4ccccc34)[C@@](C(=O)OC)(c3cc4c(cc3OC)N(C=O)[C@H]3[C@@](O)(C(=O)OC)[C@H](OC(C)=O)[C@]5(CC)C=CCN6CC[C@]43[C@@H]65)C2)C1 [VINCRISTINE] | 1 nM | – |
| COc1ccc(O)c(N2CCCCC2)c1 | 790 nM | – |
| CN1CCN(CCCC(c2ccc(F)cc2)c2ccc(F)cc2)CC1 | 12000 nM | – |
| CCNC(=O)N1CCN(CCCC(c2ccc(F)cc2)c2ccc(F)cc2)CC1 [AMPEROZIDE DIHYDROCHLORIDE] | – | IC50 (Plasmodium falciparum [1]): 443 nM |
| COc1ccc(CNC2CCN(Cc3ccccc3)CC2)cc1 | 1300 nM | – |
| CC(=O)N(C1=C(N(C)C)C(=O)c2ccccc2C1=O)c1ccc(F)c(F)c1 | 25 nM | IC50 (Plasmodium falciparum [2]): 110 nM; IC50 (Plasmodium falciparum [3]): 170 nM |
| CNC(=C[N+](=O)[O-])NCCSCc1csc(CN(C)C)n1 [NIZATIDINE] | > 22800 nM | – |
| CCCN(CC1CC1)c1cc(OC)cc(Br)c1O | 290 nM | – |
| C=C[C@H]1CN2CC[C@H]1C[C@H]2[C@H](O)c1ccnc2ccc(OC)cc12 [QUININE SULFATE] | 280 nM | – |
| NC(=O)CCCCn1ccc(/N=C(\N)NCC(F)(F)F)n1 | 18000 nM | – |
| CCCN1CCC(NC(c2ccccc2)c2ccc(Cl)cc2)CC1 (centres undefined) | 1100 nM | – |
| CC(=O)N(C1=C(N2CCCCC2)C(=O)c2ccccc2C1=O)C1CCCCC1 | 5400 nM | – |
| Cc1ccnc(NS(=O)(=O)c2ccc(N)cc2)n1 [SULFAMERAZINE] | 6 nM | – |
| O=C(Nc1ccccc1)N1CCN(CCCC(c2ccc(F)cc2)c2ccc(F)cc2)CC1 | 7300 nM | – |
| O[Si](CCCN1CCCCC1)(c1ccc(F)cc1)C1CCCCC1 (centres undefined) | 4 nM | – |
| CN(C)c1nc(N)c(C(=O)NC(=N)N)nc1Cl [5-(N,N-DIMETHYL)AMILORIDE HYDROCHLORIDE] | 1100 nM | – |
| Oc1ccccc1N1CCCC2CCCCC21 (centres undefined) | 410 nM | – |

— ChEMBL document CHEMBL1671701, “Discovery of potent small-molecule inhibitors of multidrug-resistant Plasmodium falciparum using a novel miniaturized high-throughput luciferase-based assay” (Antimicrob Agents Chemother, 2010)
